Assay results: PMC10903085 (Neurotherapeutics, 2023)
Entries after “also recorded” stand apart in the source; their conditions may differ. Values belong to the compound of their own block, whether it stands above or below them.

Columns and labels:
[1] = Oral administration, brain and plasma concentrations; type: in vivo, mouse; details: male CD1 mice, PO 5 mg/kg, 1 h, 2 h, 4 h post-treatment
Outline: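 Male CD1 mice received test compound orally at 5 mg/kg, formulated at 1 mg/mL in 10 % NMP, 60 % PEG400 and 30 % saline. Brain and plasma levels were measured by HPLC-MS at 1, 2 and 4 h after dosing, and the brain/plasma ratio was taken from these.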

[2] = Metabolic stability in mouse liver microsomes; type: in vitro ADME
[3] = tested on: primary rat neurons; assay: Modified MTT assay of Aβ toxicity in primary neurons; type: cell-based; details: compound 0.3, 3 or 15 μM, 90-min pretreatment, 2.5 μM Aβ, 24 h
[4] = tested on: Tau; assay: Western blot of Tau levels in primary neurons; type: cell-based, rat; details: 15 μM, 24 h
Outline: (§1)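 Rat primary neurons at DIV13 were treated with 15 μM test compound or vehicle for 24 h. They were lysed in Tris/NaCl/EDTA buffer containing SDS, Triton and deoxycholate. 5 μg protein (Bradford) was run on 4–12 % bis-tris/MOPS gels and blotted to PVDF. Blots were probed overnight at 4 °C for Fyn (1:1000), then GAPDH (1:5000), stripped and reprobed for Tau (1:10,000). Infrared detection was used, with densitometry.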

[5] = tested on: primary neurons; assay: Multi-electrode array, Aβ-induced network hyperexcitability; type: cell-based, rat; details: 1 h pretreatment, 500 nM Aβ oligomers, 4 h
[6] = tested on: Tau-Fyn interaction; assay: Endogenous Tau-Fyn PLA in primary neurons; type: cell-based, rat; details: 24 h
Outline: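 Rat hippocampal neurons (E19 Sprague-Dawley embryos) grown on coated coverslips to DIV20, treated with test compound or vehicle, and fixed in PFA 24 h later. Cells were permeabilised in 0.25 % Triton X-100 and blocked in 5 % NGS. Tau (1:1000) and Fyn (1:250) antibodies were applied overnight at 4 °C, then Duolink PLA was run. Thresholded puncta were counted from 5–7 images per coverslip and normalised to vehicle slides; analysis was blinded.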

[7] = tested on: Fyn; assay: Western blot of Fyn levels in primary neurons; type: cell-based, rat; details: 15 μM, 24 h
Outline: as §1

[8] = molecular target: Fyn (Homo sapiens, UniProt P06241); assay: Custom kinase panel for Fyn; type: binding; details: 3 μM; activity defined as <35 % of control
[9] = molecular target: Tau-BIN1SH3 interaction (Homo sapiens, UniProt P10636); assay: Tau-Flag PLA, Tau-BIN1SH3 in HEK-293 cells; type: cell-based; details: 15 μM
Outline: (§2)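 HEK-293 cells on PDL/laminin coverslips in DMEM with 10 % FBS were co-transfected (Fugene) with 125 ng human 4R2N Tau-mKate2 and 500 ng GST-SH3-Flag plasmid for the relevant SH3 domain. After 24 h, test compound was added at 15 μM final, and cells were fixed 24 h later. PLA used Tau (1:1000) and Flag (1:1000) antibodies, with puncta quantified by thresholding.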

[10] = tested on: 97 kinases; assay: Eurofins DiscoverX ScanEDGE kinase panel; type: binding; details: 3 μM; activity defined as <35 % of control
[11] = molecular target: Tau-PxxP5/6 (Homo sapiens, UniProt P10636); assay: Isothermal titration calorimetry with Tau-PxxP5/6 peptide; type: binding; details: 25 °C
Outline: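 Calorimetric titration at 25 °C in 5 % DMSO. About 120 μM Tau-PxxP5/6 peptide sat in the cell and 1 mM test compound in the syringe. Sixteen 2.5 μL injections were made. Mixing heat from titrant into buffer alone was used as background, and the normalised heat was fitted to a one-set-of-sites model.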

[12] = molecular target: Tau-SrcSH3 interaction (Homo sapiens, UniProt P10636); assay: Tau-Flag PLA, Tau-SrcSH3 in HEK-293 cells; type: cell-based; details: 15 μM
Outline: as §2

[13] = tested on: Tau-tubulin interaction; assay: Tau-tubulin PLA in untransfected HEK-293 cells; type: cell-based, human; details: 15 μM, 24 h
Outline: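 Untransfected HEK-293 cells were grown 48 h, then exposed to 15 μM test compound for 24 h and fixed. PLA for endogenous Tau–α-tubulin proximity used Tau (1:1000) and α-tubulin (1:2000) primary antibodies, with the permeabilisation, blocking, probe, ligation and amplification steps of the neuronal PLA.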

[14] = molecular target: FynSH3 (Homo sapiens, UniProt P06241); assay: Isothermal titration calorimetry with FynSH3; type: binding; details: 25 °C
Outline: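 Purified human FynSH3 from E. coli was dialysed at 4 °C into 20 mM Tris, 150 mM NaCl, pH 8.0, quantified by A280 and brought to 5 % DMSO. The cell held ~120 μM FynSH3 and the syringe 1 mM test compound. Sixteen 2.5 μL injections were made at 25 °C. Titrant-into-buffer heat was used as background, and data were fitted to a one-set-of-sites model.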

[15] = molecular target: Tau-LckSH3 interaction (Homo sapiens, UniProt P10636); assay: Tau-Flag PLA, Tau-LckSH3 in HEK-293 cells; type: cell-based; details: 15 μM
Outline: as §2

[16] = molecular target: T1, Tau-FynSH3 interaction (Homo sapiens, UniProt P10636); assay: Tau-Flag PLA, Tau-FynSH3 in HEK-293 cells; type: cell-based; details: HEK293, read-out: Inhibition of Tau-FynSH3 interaction (PLA)
Outline: as §2

[17] = molecular target: T1, Tau-FynSH3 interaction; assay: Tau-FynSH3 AlphaScreen; type: binding; details: left-hand phenyl ring removed
[18] = Phase IIa clinical trial, tolerable dose; cited from earlier work
[19] = tested on: Sam68(PxxP)-FynSH3; details: cited from earlier work
[20] = tested on: SFK; details: cited from earlier work

T1 sequence (P10636 1-441 isoform P10636-8): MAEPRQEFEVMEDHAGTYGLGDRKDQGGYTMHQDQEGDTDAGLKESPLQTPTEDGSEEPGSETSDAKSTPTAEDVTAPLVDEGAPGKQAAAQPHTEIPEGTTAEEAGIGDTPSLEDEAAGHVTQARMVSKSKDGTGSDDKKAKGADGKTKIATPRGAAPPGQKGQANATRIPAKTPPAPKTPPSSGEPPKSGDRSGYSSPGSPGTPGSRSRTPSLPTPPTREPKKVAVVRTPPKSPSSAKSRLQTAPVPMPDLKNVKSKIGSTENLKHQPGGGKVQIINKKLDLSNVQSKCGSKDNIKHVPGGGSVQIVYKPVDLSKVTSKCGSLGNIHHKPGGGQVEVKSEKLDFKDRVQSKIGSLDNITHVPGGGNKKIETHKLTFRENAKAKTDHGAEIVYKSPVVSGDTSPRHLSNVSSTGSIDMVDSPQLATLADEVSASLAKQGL
Chain of Tau-LckSH3 interaction (P10636 1-441 isoform P10636-8): as above
Chain of Tau-BIN1SH3 interaction (P10636 1-441 isoform P10636-8): as above
Chain of Tau-SrcSH3 interaction (P10636 1-441 isoform P10636-8): as above
Chain of FynSH3 (P06241 82-143 limits assumed): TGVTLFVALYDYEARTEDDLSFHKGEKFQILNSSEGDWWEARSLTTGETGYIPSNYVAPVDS
Chain of Fyn (Homo sapiens, UniProt P06241) (P06241 whole entry): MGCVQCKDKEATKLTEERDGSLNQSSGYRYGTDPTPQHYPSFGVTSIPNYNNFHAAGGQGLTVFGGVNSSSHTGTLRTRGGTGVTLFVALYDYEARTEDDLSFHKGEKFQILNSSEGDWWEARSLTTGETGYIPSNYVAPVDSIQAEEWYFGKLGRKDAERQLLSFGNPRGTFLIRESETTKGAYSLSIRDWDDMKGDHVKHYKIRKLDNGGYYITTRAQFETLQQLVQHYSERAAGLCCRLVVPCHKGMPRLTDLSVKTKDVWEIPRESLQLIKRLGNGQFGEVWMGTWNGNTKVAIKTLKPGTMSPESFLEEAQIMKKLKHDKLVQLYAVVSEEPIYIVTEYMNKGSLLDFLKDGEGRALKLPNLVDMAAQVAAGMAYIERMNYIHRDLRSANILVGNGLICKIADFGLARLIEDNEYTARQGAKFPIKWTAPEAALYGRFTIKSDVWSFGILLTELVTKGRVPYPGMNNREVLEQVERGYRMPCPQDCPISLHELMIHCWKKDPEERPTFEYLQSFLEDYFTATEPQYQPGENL

half-life [2]: 2.43 h
Compound: O=C(CN1C(=O)CSc2cc(F)ccc21)Nc1nnc(-c2ccccn2)[nH]1 [SRI-39210, 2-(7-fluoro-3-oxo-2,3-dihydro-4H-benzo[b][1,4]thiazin-4-yl)-N-(5-(pyridin-2-yl)-4H-1,2,4-triazol-3-yl)acetamide]
Detection in plasma and brain after oral administration [1]: able to detect SRI-39210 in plasma, it did not cross the BBB and was not present in brain
Amelioration of Aβ toxicity in modified MTT assay [3]: inhibited Aβ toxicity

Compound: O=C(CN1C(=O)CSc2cc(Cl)ccc21)Nc1nnc(-c2ccccn2)[nH]1 [SRI-39211, 2-(7-chloro-3-oxo-2,3-dihydro-4H-benzo[b][1,4]thiazin-4-yl)-N-(5-(pyridin-2-yl)-4H-1,2,4-triazol-3-yl)acetamide]
Amelioration of Aβ toxicity in modified MTT assay [3]: inhibited Aβ toxicity

Compound: Cc1ccc2c(c1)SCC(=O)N2CC(=O)Nc1nnc(-c2ccccn2)[nH]1 [SRI-39488, 2-(7-methyl-3-oxo-2,3-dihydro-4H-benzo[b][1,4]thiazin-4-yl)-N-(5-(pyridin-2-yl)-4H-1,2,4-triazol-3-yl)acetamide]
Amelioration of Aβ toxicity in modified MTT assay [3]: inhibited Aβ toxicity

Detection in plasma and brain after oral administration [1]: detected in both plasma and brain
Compound: O=C(CN1CCSc2ccccc21)Nc1nnc(-c2ccccn2)[nH]1 [SRI-39669, 2-(2,3-dihydro-4H-benzo[b][1,4]thiazin-4-yl)-N-(5-(pyridin-2-yl)-4H-1,2,4-triazol-3-yl)acetamide]

Compound: O=C(CN1CCCc2ccccc21)Nc1nnc(-c2ccccn2)[nH]1 [SRI-42654, 2-(3,4-Dihydroquinolin-1(2H)-yl)-N-(5-(pyridin-2-yl)-4H-1,2,4-triazol-3-yl)acetamide]
Amelioration of Aβ toxicity in modified MTT assay [3]: inhibited Aβ toxicity

Detection in plasma and brain after oral administration [1]: observed in both plasma and brain
Inhibition of Fyn kinase [8]: did not inhibit
Inhibition of Tau-BIN1 SH3 interaction (PLA) [9]: moderately inhibited
Inhibition of any of the 97 kinases [10]: did not inhibit
Interaction with Tau-PxxP5/6 peptide by ITC [11]: no interaction
Inhibition of Tau-SrcSH3 interaction (PLA) [12]: did not significantly inhibit
Binding to FynSH3 by ITC [14]: did not bind FynSH3
Inhibition of Tau-LckSH3 interaction (PLA) [15]: strongly inhibited
inhibition at 15 µM [16]: 37%
Compound: O=C(CN1CCOc2ccccc21)Nc1nnc(-c2ccccn2)[nH]1 [SRI-42667, 2-(2,3-Dihydro-4H-benzo[b][1,4]oxazin-4-yl)-N-(5-(pyridin-2-yl)-4H-1,2,4-triazol-3-yl)acetamide]
Tau levels [4]: does not reduce
Prevention of Aβ-induced network hyperexcitability (MEA) ([5]; 3 μM): prevented Aβ-induced network hyperexcitability
Prevention of Aβ-induced network hyperexcitability (MEA) ([5]; 15 μM): prevented Aβ-induced network hyperexcitability
Reduction of endogenous Tau-Fyn PLA ([6]; 3 μM): reduces endogenous Tau-Fyn PLA
Reduction of endogenous Tau-Fyn PLA ([6]; 15 μM): reduces endogenous Tau-Fyn PLA
Fyn levels [7]: does not reduce
Amelioration of Aβ toxicity in modified MTT assay [3]: ameliorates Aβ toxicity; also recorded: inhibited Aβ toxicity
Inhibition of Tau-tubulin interaction (PLA) [13]: does not inhibit Tau-tubulin interaction

Reduction of AlphaScreen activity relative to SRI-39669 [17]: 8–10 fold
Compound: O=C(CN1CCCCC1)Nc1nnc(-c2ccccn2)[nH]1 [SRI-43142, 2-(piperidin-1-yl)-N-(5-(pyridin-2-yl)-4H-1,2,4-triazol-3-yl)acetamide]

Reduction of AlphaScreen activity relative to SRI-39669 [17]: 8–10 fold
Compound: O=C(CN1CCOCC1)Nc1nnc(-c2ccccn2)[nH]1 [SRI-43143, 2-Morpholino-N-(5-(pyridin-2-yl)-4H-1,2,4-triazol-3-yl)acetamide]

Compound: CN1CCN(CCOc2cc(OC3CCOCC3)c3c(Nc4c(Cl)ccc5c4OCO5)ncnc3c2)CC1 [saracatinib]
Clinical benefit in AD [18]: no clinical benefit

Compound: UCS15A
Inhibition of Sam68(PxxP)-FynSH3 interaction [19]: inhibited
Inhibition of SFK kinase activity [20]: does not inhibit SFK kinase activity
